Measurements gathered from unrelated publications.
Lines come from different studies, so protocols differ.
Target: cAMP-dependent protein kinase catalytic subunit beta (PRKACB, Homo sapiens, UniProt P22694)

| Structure (SMILES) | assay | setting | measurement | value |
| --- | --- | --- | --- | --- |
| Cc1ccc(C(=O)NCc2ccsc2)cc1C#Cc1cn(C(C)C)c2ncnc(N)c12 | enzyme activity, inhibitor | 1 µM | activity vs control | 111% |
| C[C@H](c1ccnc(Nc2nc3ccc(-c4cc(N(C)C)ncn4)cc3[nH]2)c1)N1CCN(C(=O)CC(F)(F)F)CC1 | cell-free assay, competition with immobilised ligand | 0.1 µM | remaining binding | 100% |
| O=C(Nc1cnn(-c2csc(C(=O)NC3COC3)c2)c1)Nc1ccccc1Cl | enzyme activity, inhibitor | 5 µM | remaining activity | 99% |
| COc1cc(Cl)c(C(=O)N[C@@H](CN[C@H]2CC[C@@H](N)CC2)Cc2ccc(C#N)cc2)cc1-c1ccc(CN[C@H](C)c2ccc(C)cc2)o1 | enzyme activity, inhibitor | 1 µM | remaining activity | 66% |
| CC(C)(O)[C@H]1CC[C@H](Nc2ccc3ncc(-c4cccc(C(F)(F)F)c4)n3n2)CC1 | enzyme activity, inhibitor | 1 µM | remaining activity | 97.7% |
| Cn1cnc(Br)c1C1=CN(c2ncnc3[nH]cnc23)CCS1 | enzyme activity, inhibitor, radiometric | 50 nM | inhibition | 18.7% |
| COc1cc(-c2cc(-c3ccc(N4CCNCC4)cc3)cnc2C)cc(OC)c1OC | enzyme activity, inhibitor | 1 µM | inhibition | 3% |
| CN1CC(Oc2cnc(C#N)cc2-c2ccn3nc(NC(=O)C4CC4)cc3c2)C1 | enzyme activity, inhibitor | 1 µM | inhibition | -10% |
| Nc1ncnc2occ(-c3ccc(NC(=O)Nc4cc(C(F)(F)F)ccc4F)cc3)c12 | enzyme activity, inhibitor | 20 µM | remaining activity | 22% |
| O=C(Nc1cccnn1)N1CCC(=Cc2cccc(Oc3ccc(C(F)(F)F)cn3)c2)CC1 | cell-free assay, competition with immobilised ligand | 1 µM | remaining binding | 100% |
| Cc1ccc(C(=O)Nc2ccc(CN3CCN(C)CC3)c(C(F)(F)F)c2)cc1C#Cc1cnc2cccnn12 | enzyme activity, inhibitor | 23.5 nM | remaining activity | 83% |
| C[C@@H]1CN(c2cc(-c3nn(C)c4ccc(OC5(C)CC5)cc34)ncn2)C[C@H](C)O1 | cell-free assay, competition with immobilised ligand | 1 µM | remaining binding | 100% |
| Cc1sc(C(=O)NC2COC2)cc1-n1cc(NC(=O)Nc2c(F)cccc2Cl)cn1 | enzyme activity, inhibitor | 10 µM | remaining activity | 104% |
